ChEMBL document CHEMBL1955769 (Bioorg Med Chem Lett, 2012)
Converted amounts (≈) assume the structure as drawn.

Assays:
Histone deacetylase 2 = Histone deacetylase 2 (Homo sapiens, UniProt Q92769); assay: Inhibition of HDAC2
HCT-116 [1] = assay: Antiproliferative activity against human HCT116 cells after 3 days by WST-1 assay; assay type: functional, cell-based; conditions: HCT-116, 72 h
In short: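 HCT116 human colon cancer cells exposed to compounds for 3 days; growth read by WST-1 assay; IC50 derived from triplicate assays.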

Histone deacetylase 1 = Histone deacetylase 1 (Homo sapiens, UniProt Q13547); assay: Inhibition of HDAC1
Sequence of Histone deacetylase 1 (Q13547 whole entry): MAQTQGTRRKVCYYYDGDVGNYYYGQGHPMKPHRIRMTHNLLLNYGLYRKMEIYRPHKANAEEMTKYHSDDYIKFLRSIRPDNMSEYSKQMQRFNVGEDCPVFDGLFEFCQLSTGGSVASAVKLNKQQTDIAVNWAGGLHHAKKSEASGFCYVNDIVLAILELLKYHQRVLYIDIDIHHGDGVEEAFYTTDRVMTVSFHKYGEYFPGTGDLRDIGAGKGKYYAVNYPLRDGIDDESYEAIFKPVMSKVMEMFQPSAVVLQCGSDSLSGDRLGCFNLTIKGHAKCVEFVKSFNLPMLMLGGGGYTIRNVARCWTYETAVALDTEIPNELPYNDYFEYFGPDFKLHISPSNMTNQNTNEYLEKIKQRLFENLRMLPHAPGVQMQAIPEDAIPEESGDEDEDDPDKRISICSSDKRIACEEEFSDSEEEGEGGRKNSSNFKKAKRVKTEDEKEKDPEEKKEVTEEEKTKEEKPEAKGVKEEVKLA

[2] = Solubility of the compound in 10 % DMSO/Water; assay type: physicochemical
HCT-116 [3] = assay: Induction of cell cycle arrest in human HCT116 cells assessed as accumulation at SubG1 phase at 10 uM after 48 hrs by flow cytometry (reference value: 2.3 %); assay type: functional
In short: (§1)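 HCT116 cells (1.0 × 10^6) were plated for 24 h, then exposed to compound for 24 or 48 h, with 0.1% DMSO as control. DNA staining used a BD Cycletest Plus DNA reagent kit, and phase percentages (subG1, G0/G1, S, G2/M) were scored; data representative of three independent experiments.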

HCT-116 [4] = assay: Induction of cell cycle arrest in human HCT116 cells assessed as accumulation at G0/G1 phase at 10 uM after 48 hrs by flow cytometry (reference value: 81.9 %); assay type: functional; in short: as §1
Mus musculus [5] = assay: Toxicity in human HCT116 cells xenografted in BALB/c- nu.nu mouse assessed as relative body weight change at 45 mg/kg, po administered every alternate days for 14 days measured up to day 16; assay type: organism-based, HCT-116; design: dose 45 mg/kg, route oral; conditions: in vivo, 336 h
In short: (§2)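 Nude mice bearing HCT116 xenografts of 90–110 mm3, grouped as vehicle (0.1% Tween 80, n = 6) or treated (n = 7); oral dosing at 45 or 80 mg/kg on days 0, 2, 4, 6, 8, 10, 12 and 14. Tumor volume and body weight followed over 16 days; tumor effect given as T/C; two-tailed Student t-test versus control, with standard errors shown.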

HCT-116 [6] = assay: Induction of cell cycle arrest in human HCT116 cells assessed as accumulation at S phase at 10 uM after 24 hrs by flow cytometry (reference value: 10.6 %); assay type: functional; in short: as §1
Mus musculus [7] = assay: Toxicity in human HCT116 cells xenografted in BALB/c nu/nu mouse assessed as relative body weight change at 80 mg/kg, po for 14 days measured up to day 16; assay type: organism-based, HCT-116; design: dose 80 mg/kg, route oral; conditions: in vivo, 336 h; in short: as §2
HCT-116 [8] = assay: Induction of cell cycle arrest in human HCT116 cells assessed as accumulation at S phase at 10 uM after 48 hrs by flow cytometry (reference value: 10.4 %); assay type: functional; in short: as §1
[9] = Half life in BALB/c mouse at 45 mg/kg, po by HPLC-ESI-MS/MS analysis; assay type: ADME, organism-based; design: dose 45 mg/kg, route oral; conditions: in vivo
HCT-116 [10] = assay: Induction of cell cycle arrest in human HCT116 cells assessed as accumulation at G0/G1 phase at 10 uM after 24 hrs by flow cytometry (reference value: 74.2 %); assay type: functional; in short: as §1
HCT-116 [11] = assay: Antitumor activity against human HCT116 cells xenografted in BALB/c nu/nu mouse assessed as suppression of tumor growth at 80 mg/kg, po administered every alternate days for 14 days measured up to 16 days relative to control; assay type: functional; in short: as §2
[12] = Tmax in BALB/c mouse at 45 mg/kg, po by HPLC-ESI-MS/MS analysis; assay type: ADME, organism-based; design: dose 45 mg/kg, route oral; conditions: in vivo
[13] = Cmax in BALB/c mouse at 45 mg/kg, po by HPLC-ESI-MS/MS analysis; assay type: ADME, organism-based; design: dose 45 mg/kg, route oral; conditions: in vivo
HCT-116 [14] = assay: Induction of cell cycle arrest in human HCT116 cells assessed as accumulation at G2/M phase at 10 uM after 24 hrs by flow cytometry (reference value: 9.5 %); assay type: functional; in short: as §1
HCT-116 [15] = assay: Induction of cell cycle arrest in human HCT116 cells assessed as accumulation at SubG1 phase at 10 uM after 24 hrs by flow cytometry (reference value: 5.7 %); assay type: functional; in short: as §1
HCT-116 [16] = assay: Antitumor activity against human HCT116 cells xenografted in BALB/c nu/nu mouse assessed as suppression of tumor growth at 45 mg/kg, po administered every alternate days for 14 days measured up to day 16 relative to control; assay type: functional; in short: as §2
HCT-116 [17] = assay: Induction of cell cycle arrest in human HCT116 cells assessed as accumulation at G2/M phase at 10 uM after 48 hrs by flow cytometry (reference value: 5.4 %); assay type: functional; in short: as §1

Sequence of Histone deacetylase 2 (Q92769 whole entry): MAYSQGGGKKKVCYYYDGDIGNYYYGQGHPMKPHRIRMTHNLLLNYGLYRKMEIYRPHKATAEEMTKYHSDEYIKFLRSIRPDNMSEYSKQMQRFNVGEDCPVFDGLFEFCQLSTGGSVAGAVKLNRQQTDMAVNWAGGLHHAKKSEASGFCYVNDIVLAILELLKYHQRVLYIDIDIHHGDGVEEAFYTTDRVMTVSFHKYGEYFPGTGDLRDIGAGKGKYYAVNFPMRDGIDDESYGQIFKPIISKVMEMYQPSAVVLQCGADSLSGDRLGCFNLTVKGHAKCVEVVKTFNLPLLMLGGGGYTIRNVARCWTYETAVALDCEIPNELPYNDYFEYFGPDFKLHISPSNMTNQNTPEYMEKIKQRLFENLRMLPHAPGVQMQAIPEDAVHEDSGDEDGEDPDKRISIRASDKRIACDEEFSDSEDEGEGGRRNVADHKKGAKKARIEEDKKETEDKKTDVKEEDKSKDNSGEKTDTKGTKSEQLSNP

| IC50 (Histone deacetylase 2) | IC50 (HCT-116 [1]) | IC50 (Histone deacetylase 1) | solubility [2] | half-life [9] | Tmax [12] | Cmax [13] | Compound | Activity (HCT-116 [3]) | Activity (HCT-116 [4]) | Activity (Mus musculus [5]) | Activity (HCT-116 [6]) | Activity (Mus musculus [7]) | Activity (HCT-116 [8]) | Activity (HCT-116 [10]) | T/C (HCT-116 [11]) | Activity (HCT-116 [14]) | Activity (HCT-116 [15]) | T/C (HCT-116 [16]) | Activity (HCT-116 [17]) |
| --- | --- | --- | --- | --- | --- | --- | --- | --- | --- | --- | --- | --- | --- | --- | --- | --- | --- | --- | --- |
| 800 nM | 530 nM | 80 nM | 1000 µg/mL (≈ 2220 µM) | – | – | – | CN1CCN(C(=O)NCc2ccc(C(=O)Nc3cc(-c4cccs4)ccc3N)cc2)CC1 | – | – | – | – | – | – | – | – | – | – | – | – |
| 670 nM | 510 nM | 50 nM | 600 µg/mL (≈ 1220 µM) | 2.2 h | 1 h | 8.3 µM | CCN1CCN(C(=O)NCc2ccc(C(=O)Nc3cc(-c4cccs4)ccc3N)cc2)C(=O)C1=O | 1.4% | 75.3% | Non-toxic | 3.8% | Non-toxic | 2.8% | 71.5% | 47% | 22.4% | 2.3% | 60% | 20.5% |
| 470 nM | 560 nM | 40 nM | 500 µg/mL (≈ 1320 µM) | – | – | – | CCC(=O)NCc1ccc(C(=O)Nc2cc(-c3cccs3)ccc2N)cc1 | 1.4% | 75% | – | 5.2% | – | 2.8% | 79.5% | – | 10.7% | 4.6% | – | 20.8% |
| – | 760 nM | – | – | – | – | – | Nc1ccccc1NC(=O)c1ccc(CNC(=O)OCc2cccnc2)cc1 [ENTINOSTAT] | 30.2% | 62.1% | Toxic | 4.9% | – | 2.2% | 72.7% | – | 13.6% | 8.8% | 51% | 5.5% |
| 740 nM | 490 nM | 60 nM | < 100 µg/mL | – | – | – | Nc1ccc(-c2cccs2)cc1NC(=O)c1ccc(CN(CCO)Cc2ccc3c(c2)OCO3)cc1 | – | – | – | – | – | – | – | – | – | – | – | – |
| 880 nM | 440 nM | 100 nM | – | – | – | – | Nc1ccc(-c2cccs2)cc1NC(=O)c1ccc(CNC(=O)N2CCOCC2)cc1 | – | – | – | – | – | – | – | – | – | – | – | – |
| 3360 nM | 1200 nM | 1170 nM | 200 µg/mL (≈ 477 µM) | – | – | – | Nc1ccccc1NC(=O)c1ccc(CN(CCO)Cc2ccc3c(c2)OCO3)cc1 | – | – | – | – | – | – | – | – | – | – | – | – |
